Data as given in ChEMBL document CHEMBL5696442, “Discovery of type II inhibitors of TGFβ-activated kinase 1 (TAK1) and mitogen-activated protein kinase kinase kinase kinase 2 (MAP4K2)” (J Med Chem, 2015).
Calls of active or inactive are those of the source. The rule behind the calls is not given here.

Legend:
[1] = target: Mitogen-activated protein kinase kinase kinase 1 (Homo sapiens) (UniProt Q13233); experiment: Inhibition of MAP3K1 Lys2 labeling site in human Huh-7 cell lysate at 1 uM by KiNativ Profiling analysis relative to control; type: subcellular
Mitogen-activated protein kinase kinase kinase 1 (Homo sapiens), sequence (Q13233 whole entry): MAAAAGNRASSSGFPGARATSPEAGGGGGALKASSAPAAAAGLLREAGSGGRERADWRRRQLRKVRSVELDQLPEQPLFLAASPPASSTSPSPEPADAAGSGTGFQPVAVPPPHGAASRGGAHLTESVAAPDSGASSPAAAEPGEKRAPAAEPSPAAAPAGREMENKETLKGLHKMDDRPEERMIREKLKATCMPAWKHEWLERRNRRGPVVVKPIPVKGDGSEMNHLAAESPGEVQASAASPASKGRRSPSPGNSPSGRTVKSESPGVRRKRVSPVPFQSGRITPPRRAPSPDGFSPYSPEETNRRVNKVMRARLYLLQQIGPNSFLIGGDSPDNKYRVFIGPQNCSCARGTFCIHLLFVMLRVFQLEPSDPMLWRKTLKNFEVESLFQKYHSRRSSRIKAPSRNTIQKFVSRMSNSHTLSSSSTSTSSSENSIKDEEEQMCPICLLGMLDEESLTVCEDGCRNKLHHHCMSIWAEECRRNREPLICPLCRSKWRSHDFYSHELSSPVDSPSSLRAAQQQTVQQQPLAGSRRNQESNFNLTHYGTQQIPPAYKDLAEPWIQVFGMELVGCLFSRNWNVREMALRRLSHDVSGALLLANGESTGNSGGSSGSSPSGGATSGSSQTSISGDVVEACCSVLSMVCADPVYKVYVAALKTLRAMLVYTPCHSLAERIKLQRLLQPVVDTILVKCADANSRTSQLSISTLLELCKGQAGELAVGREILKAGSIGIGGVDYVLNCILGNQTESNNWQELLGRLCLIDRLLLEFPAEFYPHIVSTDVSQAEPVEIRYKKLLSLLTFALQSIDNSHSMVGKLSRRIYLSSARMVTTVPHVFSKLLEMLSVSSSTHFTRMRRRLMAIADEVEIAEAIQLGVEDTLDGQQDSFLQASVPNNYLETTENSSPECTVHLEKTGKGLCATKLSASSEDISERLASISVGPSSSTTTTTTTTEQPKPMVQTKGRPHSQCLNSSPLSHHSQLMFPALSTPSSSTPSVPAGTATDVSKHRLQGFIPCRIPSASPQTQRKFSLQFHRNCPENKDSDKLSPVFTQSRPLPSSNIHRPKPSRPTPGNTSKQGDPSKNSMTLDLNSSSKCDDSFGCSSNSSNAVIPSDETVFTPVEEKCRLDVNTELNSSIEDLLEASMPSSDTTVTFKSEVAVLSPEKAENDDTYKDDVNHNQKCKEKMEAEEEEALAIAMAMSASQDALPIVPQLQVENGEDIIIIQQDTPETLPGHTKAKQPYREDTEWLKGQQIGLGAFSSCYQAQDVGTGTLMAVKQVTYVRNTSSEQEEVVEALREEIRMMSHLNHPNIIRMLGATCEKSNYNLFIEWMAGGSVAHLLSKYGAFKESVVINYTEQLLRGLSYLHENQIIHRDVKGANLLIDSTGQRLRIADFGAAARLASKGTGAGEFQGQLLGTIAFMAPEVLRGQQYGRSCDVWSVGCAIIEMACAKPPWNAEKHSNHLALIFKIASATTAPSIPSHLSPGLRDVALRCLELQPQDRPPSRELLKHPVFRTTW

[2] = target: T1, Serine/threonine-protein kinase TAO3 (Homo sapiens) (UniProt Q9H2K8); experiment: Inhibition of TAO3 Lys2 labeling site in human Huh-7 cell lysate at 1 uM by KiNativ Profiling analysis relative to control; type: subcellular
T1 sequence (whole entry): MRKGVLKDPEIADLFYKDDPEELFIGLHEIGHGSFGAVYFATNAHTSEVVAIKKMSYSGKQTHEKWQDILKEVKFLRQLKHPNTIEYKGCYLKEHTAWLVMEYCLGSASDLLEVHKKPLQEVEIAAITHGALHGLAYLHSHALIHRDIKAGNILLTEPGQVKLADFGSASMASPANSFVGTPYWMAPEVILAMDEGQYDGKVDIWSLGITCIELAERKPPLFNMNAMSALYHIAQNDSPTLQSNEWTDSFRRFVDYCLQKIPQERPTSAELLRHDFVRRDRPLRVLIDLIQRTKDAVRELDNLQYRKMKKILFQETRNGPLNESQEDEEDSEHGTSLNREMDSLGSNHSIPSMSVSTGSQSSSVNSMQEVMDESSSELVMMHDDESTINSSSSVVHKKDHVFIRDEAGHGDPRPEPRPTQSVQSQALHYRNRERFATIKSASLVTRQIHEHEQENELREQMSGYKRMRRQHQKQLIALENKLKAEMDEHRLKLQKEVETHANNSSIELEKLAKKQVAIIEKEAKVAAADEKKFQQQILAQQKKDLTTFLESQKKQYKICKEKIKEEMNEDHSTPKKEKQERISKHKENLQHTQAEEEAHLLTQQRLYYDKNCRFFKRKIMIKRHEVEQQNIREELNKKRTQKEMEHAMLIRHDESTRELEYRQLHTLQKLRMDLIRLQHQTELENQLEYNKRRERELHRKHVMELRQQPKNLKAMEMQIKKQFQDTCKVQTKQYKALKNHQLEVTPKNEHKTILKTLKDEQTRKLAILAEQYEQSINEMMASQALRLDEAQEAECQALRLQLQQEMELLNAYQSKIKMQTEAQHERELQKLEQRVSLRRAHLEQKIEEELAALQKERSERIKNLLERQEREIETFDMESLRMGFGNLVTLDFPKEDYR

[3] = target: T2, Serine/threonine-protein kinase TBK1 (Homo sapiens) (UniProt Q9UHD2); experiment: Inhibition of TBK1 K1 labeling site in human Huh-7 cells at 1 uM by KiNativ Profiling analysis relative to control; type: cell-based
T2 sequence (whole entry): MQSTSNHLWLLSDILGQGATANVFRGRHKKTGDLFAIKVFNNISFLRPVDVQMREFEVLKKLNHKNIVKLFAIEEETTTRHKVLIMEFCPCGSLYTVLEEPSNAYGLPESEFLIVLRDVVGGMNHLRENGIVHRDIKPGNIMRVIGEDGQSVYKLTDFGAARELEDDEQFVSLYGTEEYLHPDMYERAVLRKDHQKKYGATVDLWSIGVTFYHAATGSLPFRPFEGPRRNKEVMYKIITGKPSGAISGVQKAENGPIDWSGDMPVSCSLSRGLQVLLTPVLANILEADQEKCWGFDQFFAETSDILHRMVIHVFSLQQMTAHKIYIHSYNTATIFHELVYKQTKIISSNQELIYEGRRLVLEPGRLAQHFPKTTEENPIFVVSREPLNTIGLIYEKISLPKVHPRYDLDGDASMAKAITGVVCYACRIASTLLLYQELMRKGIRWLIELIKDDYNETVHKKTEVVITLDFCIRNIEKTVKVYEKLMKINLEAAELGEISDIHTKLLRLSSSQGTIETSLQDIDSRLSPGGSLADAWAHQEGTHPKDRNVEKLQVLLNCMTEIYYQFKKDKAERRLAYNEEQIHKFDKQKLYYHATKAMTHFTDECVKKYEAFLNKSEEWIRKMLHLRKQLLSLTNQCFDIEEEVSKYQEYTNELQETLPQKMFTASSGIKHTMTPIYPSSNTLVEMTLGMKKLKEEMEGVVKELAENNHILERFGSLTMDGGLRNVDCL

[4] = target: TRAF2 and NCK-interacting protein kinase (Homo sapiens) (UniProt Q9UKE5); experiment: Inhibition of ZC2/TNIK K2 labeling site in human Huh-7 cells at 10 uM by KiNativ Profiling analysis relative to control; type: cell-based
TRAF2 and NCK-interacting protein kinase (Homo sapiens), sequence (Q9UKE5 whole entry, looked up): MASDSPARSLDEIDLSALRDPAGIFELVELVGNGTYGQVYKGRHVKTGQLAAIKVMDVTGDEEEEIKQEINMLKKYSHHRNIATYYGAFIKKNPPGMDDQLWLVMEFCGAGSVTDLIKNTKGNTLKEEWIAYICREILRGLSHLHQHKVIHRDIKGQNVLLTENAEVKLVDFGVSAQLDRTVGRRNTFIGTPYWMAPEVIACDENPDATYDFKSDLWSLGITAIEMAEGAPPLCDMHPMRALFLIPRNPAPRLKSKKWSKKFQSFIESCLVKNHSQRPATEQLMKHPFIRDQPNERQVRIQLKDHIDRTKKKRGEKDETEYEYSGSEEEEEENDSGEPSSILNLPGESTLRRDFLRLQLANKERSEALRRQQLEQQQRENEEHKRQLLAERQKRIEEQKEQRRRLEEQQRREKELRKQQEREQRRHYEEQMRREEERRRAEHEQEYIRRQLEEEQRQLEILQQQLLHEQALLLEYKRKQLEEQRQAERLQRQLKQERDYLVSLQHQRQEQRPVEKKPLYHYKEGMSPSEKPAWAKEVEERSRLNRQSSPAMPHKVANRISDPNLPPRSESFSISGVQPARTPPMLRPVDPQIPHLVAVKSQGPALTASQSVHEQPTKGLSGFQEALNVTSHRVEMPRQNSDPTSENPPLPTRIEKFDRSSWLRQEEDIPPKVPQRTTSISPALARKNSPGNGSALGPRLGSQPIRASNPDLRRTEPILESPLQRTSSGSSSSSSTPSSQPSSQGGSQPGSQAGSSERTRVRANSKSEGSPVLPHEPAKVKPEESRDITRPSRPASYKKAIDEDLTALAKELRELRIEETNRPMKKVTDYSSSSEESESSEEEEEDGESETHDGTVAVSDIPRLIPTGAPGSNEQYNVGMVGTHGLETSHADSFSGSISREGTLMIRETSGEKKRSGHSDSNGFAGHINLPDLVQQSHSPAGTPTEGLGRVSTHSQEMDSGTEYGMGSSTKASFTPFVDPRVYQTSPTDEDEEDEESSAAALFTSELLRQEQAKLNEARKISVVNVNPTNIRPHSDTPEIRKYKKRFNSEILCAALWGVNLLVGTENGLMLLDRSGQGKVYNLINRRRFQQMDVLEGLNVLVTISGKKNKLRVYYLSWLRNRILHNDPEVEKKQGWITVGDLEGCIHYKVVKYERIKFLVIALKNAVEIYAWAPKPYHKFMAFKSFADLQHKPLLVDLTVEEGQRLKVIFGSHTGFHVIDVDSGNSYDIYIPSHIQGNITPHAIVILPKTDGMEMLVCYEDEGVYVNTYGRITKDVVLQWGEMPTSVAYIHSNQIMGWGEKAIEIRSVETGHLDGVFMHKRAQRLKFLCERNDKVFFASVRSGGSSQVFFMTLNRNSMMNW

[5] = target: Interferon-induced, double-stranded RNA-activated protein kinase (Homo sapiens) (UniProt P19525); experiment: Inhibition of PKR ACT labeling site in human Huh-7 cells at 1 uM by KiNativ Profiling analysis relative to control; type: cell-based
Interferon-induced, double-stranded RNA-activated protein kinase (Homo sapiens), sequence (P19525 whole entry): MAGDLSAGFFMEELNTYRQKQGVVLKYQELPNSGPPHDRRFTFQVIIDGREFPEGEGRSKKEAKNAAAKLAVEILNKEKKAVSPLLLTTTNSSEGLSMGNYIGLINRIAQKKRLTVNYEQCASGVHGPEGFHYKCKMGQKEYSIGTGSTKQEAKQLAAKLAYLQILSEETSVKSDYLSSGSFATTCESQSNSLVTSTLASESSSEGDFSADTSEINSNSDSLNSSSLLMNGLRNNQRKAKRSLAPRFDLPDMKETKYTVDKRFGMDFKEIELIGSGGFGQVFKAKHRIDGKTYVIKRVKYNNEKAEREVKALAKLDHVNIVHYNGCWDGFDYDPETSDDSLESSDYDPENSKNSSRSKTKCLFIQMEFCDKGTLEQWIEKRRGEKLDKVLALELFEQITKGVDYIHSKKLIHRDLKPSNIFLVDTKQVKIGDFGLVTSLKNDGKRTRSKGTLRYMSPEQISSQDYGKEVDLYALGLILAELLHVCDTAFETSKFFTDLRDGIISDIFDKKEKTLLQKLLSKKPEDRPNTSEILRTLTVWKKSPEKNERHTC

[6] = target: Serine/threonine-protein kinase BRSK1 (Homo sapiens) (UniProt Q8TDC3); experiment: Inhibition of BRSK1 (unknown origin) at 10 uM by Ambit Kinomescan binding assay
Serine/threonine-protein kinase BRSK1 (Homo sapiens), sequence (Q8TDC3 whole entry): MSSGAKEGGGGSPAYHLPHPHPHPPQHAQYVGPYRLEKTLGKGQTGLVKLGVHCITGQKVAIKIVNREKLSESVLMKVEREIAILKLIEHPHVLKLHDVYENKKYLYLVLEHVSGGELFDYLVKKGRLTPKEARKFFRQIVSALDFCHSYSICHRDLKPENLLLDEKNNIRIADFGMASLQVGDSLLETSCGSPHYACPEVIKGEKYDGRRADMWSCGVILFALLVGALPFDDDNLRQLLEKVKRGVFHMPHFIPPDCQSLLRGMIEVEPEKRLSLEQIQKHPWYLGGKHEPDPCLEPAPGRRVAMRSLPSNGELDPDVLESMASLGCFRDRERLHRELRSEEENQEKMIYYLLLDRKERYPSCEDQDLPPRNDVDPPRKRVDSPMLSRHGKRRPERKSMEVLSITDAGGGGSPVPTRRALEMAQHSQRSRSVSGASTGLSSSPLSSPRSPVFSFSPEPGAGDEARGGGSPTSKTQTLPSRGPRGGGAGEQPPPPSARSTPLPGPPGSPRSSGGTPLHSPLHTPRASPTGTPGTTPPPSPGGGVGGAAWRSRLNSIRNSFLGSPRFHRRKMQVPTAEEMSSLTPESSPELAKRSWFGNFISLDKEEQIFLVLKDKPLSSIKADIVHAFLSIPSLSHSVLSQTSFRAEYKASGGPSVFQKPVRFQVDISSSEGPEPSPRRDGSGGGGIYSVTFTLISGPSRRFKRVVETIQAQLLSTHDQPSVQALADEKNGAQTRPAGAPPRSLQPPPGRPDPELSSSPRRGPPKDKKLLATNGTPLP

[7] = target: TRAF2 and NCK-interacting protein kinase (Homo sapiens) (UniProt Q9UKE5); experiment: Inhibition of TNIK (unknown origin) at 10 uM by Ambit Kinomescan binding assay relative to control; values are per cent of control
[8] = target: DNA-PK/Ku70/Ku85 (Homo sapiens) (UniProt P78527+P12956+P13010); experiment: Inhibition of DNAPK ATP labeling site harbouring KGGSWIQEINVAEK in human A-375 cells at 5 uM by KiNativ Profiling analysis relative to control; type: cell-based
How it was run: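 Live A375 melanoma cells were treated with compound at 0.5 or 5 μM, then lysed. Lysates were labeled with a lysine-reactive ATP or ADP-biotin probe. The read-out was protection of each kinase probe-labeling site from labeling, relative to control.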

In the case of `CNc1cc(Oc2cc(C(=O)Nc3cc(N4CCN(C)CC4)cc(C(F)(F)F)c3)ccc2C)ncn1`, the inhibition [1] was -2.3% and the inhibition [2] was -1.2%.

Work on `CCN1CCN(Cc2ccc(NC(=O)c3ccc(C)c(Oc4ccnc5[nH]ccc45)c3)cc2C(F)(F)F)CC1` yielded an inhibition [3] of -9.5%, an inhibition [4] of 72.6% and an inhibition [5] of 48.5%. For the same compound, the inhibition [6] was “inactive” and the residual activity [7] was 8.2%.

`CCN1CCN(Cc2ccc(NC(=O)c3ccc(C)c(/C=C/c4cnc5[nH]ccc5c4OC)c3)cc2C(F)(F)F)CC1` was tested, and the inhibition [8] was -8.9%.
